Laboratory results reported in ChEMBL document CHEMBL1152600, “Dibenzazecine scaffold rebuilding--is the flexibility always essential for high dopamine receptor affinities?” (Bioorg Med Chem, 2009).
Activity calls are given as the source filed them. No cut-off for these calls is given here.

What was measured:
D(1A) dopamine receptor [1] = target: T1, D(1A) dopamine receptor (Homo sapiens, UniProt P21728); assay: Agonist activity at human dopamine D1 receptor expressed in HEK293 cells assessed as intracellular calcium by fluorescence microplate reader; type: functional, cell-based
How it was run: (§1)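 Human receptor in HEK293 cells, loaded 45 min at 37 °C with Oregon Green 488 BAPTA-1/AM plus Pluronic F-127 in Krebs-HEPES buffer (pH 7.4). Cells were suspended, plated and held 30 min at 37 °C, 5% CO2. Test compound was injected at rising concentrations. Fluorescence was read at ex 485/em 520 nm for 30 s. Maximum intensity was fitted with a sigmoidal curve. At least two experiments, 4 or 6 replicates each.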

D(2) dopamine receptor [2] = target: T2, D(2) dopamine receptor (Homo sapiens, UniProt P14416); assay: Agonist activity at human dopamine D2L receptor expressed in HEK293 cells assessed as intracellular calcium by fluorescence microplate reader; type: functional, cell-based; how it was run: as §1
D(1A) dopamine receptor [3] = target: T1, D(1A) dopamine receptor; assay: Antagonist activity at human dopamine D1 receptor expressed in HEK293 cells assessed as SKF-38393-induced intracellular calcium by fluorescence microplate reader; type: functional, cell-based
How it was run: (§2)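 They were then injected with standard agonist at 1 µM final: SKF 38393 for D1, quinpirole for D2L. Fluorescence was read at ex 485/em 520 nm for 30 s. Peak signal was fitted with a sigmoidal curve. At least two experiments, 4 or 6 replicates each.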

D(2) dopamine receptor [4] = target: T2, D(2) dopamine receptor; assay: Antagonist activity at human dopamine D2L receptor expressed in HEK293 cells assessed as quinpirole-induced intracellular calcium by fluorescence microplate reader; type: functional, cell-based; how it was run: as §2
D(4) dopamine receptor = target: T3, D(4) dopamine receptor (Homo sapiens, UniProt P21917); assay: Displacement of [3H]spiperone from human dopamine D4 receptor expressed in CHO cells by scintillation counting; type: cell-based
T3 sequence (P21917 whole entry): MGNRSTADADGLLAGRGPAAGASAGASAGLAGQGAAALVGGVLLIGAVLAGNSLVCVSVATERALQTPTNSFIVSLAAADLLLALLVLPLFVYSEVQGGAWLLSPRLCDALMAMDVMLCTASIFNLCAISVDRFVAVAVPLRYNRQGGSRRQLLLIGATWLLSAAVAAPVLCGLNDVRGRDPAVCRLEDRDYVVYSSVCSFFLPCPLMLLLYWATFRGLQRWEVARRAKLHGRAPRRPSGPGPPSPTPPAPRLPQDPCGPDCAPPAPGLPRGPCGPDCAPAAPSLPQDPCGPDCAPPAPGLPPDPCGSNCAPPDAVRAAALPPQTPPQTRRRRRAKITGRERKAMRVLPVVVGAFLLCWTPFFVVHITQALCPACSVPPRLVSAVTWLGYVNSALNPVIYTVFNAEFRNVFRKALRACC

D(1A) dopamine receptor [5] = target: T1, D(1A) dopamine receptor; assay: Displacement of [3H]SCH23390 from human dopamine D1 receptor expressed in CHO cells by scintillation counting; type: cell-based
D(1B) dopamine receptor = D(1B) dopamine receptor (Homo sapiens, UniProt P21918); assay: Displacement of [3H]SCH23390 from human dopamine D5 receptor expressed in CHO cells by scintillation counting; type: cell-based
D(3) dopamine receptor [6] = target: D(3) dopamine receptor (Homo sapiens, UniProt P35462); assay: Displacement of [3H]spiperone from human dopamine D3 receptor expressed in CHO cells by scintillation counting; type: cell-based
D(2) dopamine receptor [7] = target: T2, D(2) dopamine receptor; assay: Displacement of [3H]spiperone from human dopamine D2L receptor expressed in CHO cells by scintillation counting; type: cell-based
D(3) dopamine receptor [8] = target: D(3) dopamine receptor (Rattus norvegicus, UniProt P19020); assay: Displacement of [3H]spiperone from rat dopamine D3 receptor expressed in CHO cells by scintillation counting; type: cell-based
Sequence of D(3) dopamine receptor (Rattus norvegicus, UniProt P19020) (P19020 whole entry): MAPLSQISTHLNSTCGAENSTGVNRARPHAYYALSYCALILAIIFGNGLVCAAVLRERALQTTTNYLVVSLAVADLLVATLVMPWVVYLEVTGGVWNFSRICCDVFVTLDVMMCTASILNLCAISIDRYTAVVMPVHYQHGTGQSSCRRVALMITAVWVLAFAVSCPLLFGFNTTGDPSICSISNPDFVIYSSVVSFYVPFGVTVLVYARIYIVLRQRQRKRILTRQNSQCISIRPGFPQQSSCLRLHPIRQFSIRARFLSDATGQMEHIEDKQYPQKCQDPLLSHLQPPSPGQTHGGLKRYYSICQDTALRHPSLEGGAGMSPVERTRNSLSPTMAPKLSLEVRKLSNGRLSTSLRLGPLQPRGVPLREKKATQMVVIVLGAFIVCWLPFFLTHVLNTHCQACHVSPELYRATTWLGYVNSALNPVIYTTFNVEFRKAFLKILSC

Sequence of D(1B) dopamine receptor (P21918 whole entry): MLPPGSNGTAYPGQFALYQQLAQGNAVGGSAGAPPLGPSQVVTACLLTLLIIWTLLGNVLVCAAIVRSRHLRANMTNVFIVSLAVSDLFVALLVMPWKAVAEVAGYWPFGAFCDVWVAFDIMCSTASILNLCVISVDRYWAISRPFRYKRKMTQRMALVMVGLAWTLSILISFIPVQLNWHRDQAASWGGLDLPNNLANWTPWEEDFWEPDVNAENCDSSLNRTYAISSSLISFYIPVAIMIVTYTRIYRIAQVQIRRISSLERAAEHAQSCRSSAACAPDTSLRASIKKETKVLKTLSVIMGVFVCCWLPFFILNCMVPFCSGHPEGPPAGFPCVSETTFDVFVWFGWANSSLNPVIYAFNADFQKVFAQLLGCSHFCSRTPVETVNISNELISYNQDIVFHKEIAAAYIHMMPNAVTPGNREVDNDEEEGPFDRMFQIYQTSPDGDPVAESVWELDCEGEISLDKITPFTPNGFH
T2 sequence (P14416 whole entry): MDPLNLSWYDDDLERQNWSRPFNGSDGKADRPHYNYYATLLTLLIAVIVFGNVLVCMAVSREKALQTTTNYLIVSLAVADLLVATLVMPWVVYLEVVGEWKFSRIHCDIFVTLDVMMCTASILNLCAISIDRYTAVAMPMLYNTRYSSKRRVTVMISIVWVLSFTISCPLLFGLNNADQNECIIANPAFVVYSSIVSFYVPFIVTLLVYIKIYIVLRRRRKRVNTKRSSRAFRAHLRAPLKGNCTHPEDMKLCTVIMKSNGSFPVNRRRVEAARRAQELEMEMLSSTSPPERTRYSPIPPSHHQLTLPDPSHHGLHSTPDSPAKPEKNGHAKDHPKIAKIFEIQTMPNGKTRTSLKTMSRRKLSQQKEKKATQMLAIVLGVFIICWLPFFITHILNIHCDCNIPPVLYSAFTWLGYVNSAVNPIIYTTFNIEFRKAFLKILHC
Sequence of D(3) dopamine receptor (Homo sapiens, UniProt P35462) (P35462 whole entry): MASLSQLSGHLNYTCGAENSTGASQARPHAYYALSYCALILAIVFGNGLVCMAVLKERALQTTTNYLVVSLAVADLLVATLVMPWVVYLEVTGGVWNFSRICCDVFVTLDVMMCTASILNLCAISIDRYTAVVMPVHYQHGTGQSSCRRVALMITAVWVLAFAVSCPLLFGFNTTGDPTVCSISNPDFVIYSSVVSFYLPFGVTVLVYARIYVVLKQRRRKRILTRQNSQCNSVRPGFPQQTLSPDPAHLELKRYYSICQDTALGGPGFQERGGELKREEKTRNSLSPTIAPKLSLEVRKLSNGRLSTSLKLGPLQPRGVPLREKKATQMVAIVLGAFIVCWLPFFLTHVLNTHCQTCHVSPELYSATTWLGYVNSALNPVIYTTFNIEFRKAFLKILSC
T1 sequence (P21728 whole entry): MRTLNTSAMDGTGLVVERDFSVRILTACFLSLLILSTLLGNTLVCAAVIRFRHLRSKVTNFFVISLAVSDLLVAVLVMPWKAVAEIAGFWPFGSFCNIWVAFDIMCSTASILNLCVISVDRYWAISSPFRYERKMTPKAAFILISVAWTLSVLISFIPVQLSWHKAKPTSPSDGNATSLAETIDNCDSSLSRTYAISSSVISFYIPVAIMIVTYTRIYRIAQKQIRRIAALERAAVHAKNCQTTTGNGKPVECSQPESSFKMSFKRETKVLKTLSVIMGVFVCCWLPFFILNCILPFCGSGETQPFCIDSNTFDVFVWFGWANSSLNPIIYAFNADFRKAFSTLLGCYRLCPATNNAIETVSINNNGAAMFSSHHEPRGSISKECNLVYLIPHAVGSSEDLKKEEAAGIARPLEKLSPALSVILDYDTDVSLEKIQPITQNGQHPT

Compound	Activity (D(1A) dopamine receptor [1])	Activity (D(2) dopamine receptor [2])	Activity (D(1A) dopamine receptor [3])	Activity (D(2) dopamine receptor [4])	Ki (D(4) dopamine receptor) [µM]	Ki (D(1A) dopamine receptor [5]) [nM]	Ki (D(1B) dopamine receptor) [nM]	Ki (D(3) dopamine receptor [6]) [µM]	Ki (D(2) dopamine receptor [7]) [nM]	Ki (D(3) dopamine receptor [8]) [nM]
COc1ccc2c(c1)CCN(C)CCc1ccccc1C2	inactive	inactive	Active	Active	0.0434	–	–	–	–	–
CCc1cc(OC)ccc1C1Cc2ccccc2CN1C (stereo unspecified)	inactive	inactive	Active	Active	> 10	> 10000	> 10000	> 10	> 10000	–
CN1CCc2ccccc2Cc2ccc(O)cc2CC1	inactive	inactive	Active	Active	–	–	–	–	–	–
CN1CCc2cc(O)ccc2CCc2ccccc2C1	inactive	inactive	Active	Active	–	–	–	–	–	–
Oc1cc2c(cc1O)[C@H]1c3ccccc3CN[C@@H]1CC2	inactive	inactive	Active	Active	–	–	–	–	–	–
COc1ccc2c(c1)CCCN1Cc3ccccc3C21 (stereo unspecified)	inactive	–	Active	–	–	–	–	–	–	–
COc1ccc2c(c1)CCN(C)C2Cc1ccccc1C (stereo unspecified)	inactive	inactive	Active	Active	6.64	2350	> 10000	> 10	7370	–
Oc1ccc2c(c1)CCN1CCc3ccccc3C21 (stereo unspecified)	inactive	inactive	Active	Active	> 10	> 10000	> 10000	> 10	> 10000	–
Oc1ccc2c(c1)CCN1Cc3ccccc3CC21 (stereo unspecified)	inactive	inactive	Active	Active	5.09	136	41.1	0.306	486	–
Cc1ccccc1CC1c2ccc(O)cc2CCN1C (stereo unspecified)	inactive	inactive	Active	Active	–	3020	–	–	2720	–
CN1CCCc2cc(O)ccc2Cc2ccccc2C1	inactive	–	Active	–	–	2070	1810	–	–	–
COc1ccc2c(c1)CCN1Cc3ccccc3CC21 (stereo unspecified)	inactive	inactive	Active	Active	2.56	183	185	0.251	320	–
COc1ccc2c(c1)CCN1CCc3ccccc3C21 (stereo unspecified)	inactive	inactive	Active	Active	–	2120	–	–	–	–
COc1ccc2c(c1)CCN(C)Cc1ccccc1CC2	inactive	inactive	Active	Active	> 10	1730	1510	> 10	> 10000	–
COc1cc2c(cc1O)[C@@H]1Cc3ccc(O)c(OC)c3CN1CC2 [STEPHOLIDINE]	inactive	inactive	Active	Active	3.75	5.9	4.4	–	974	30
COc1ccc2c(c1)CCCN(C)Cc1ccccc1C2	inactive	inactive	Active	Active	> 10	1260	> 10000	> 10	> 10000	–
